Reference: ChEMBL document CHEMBL3576792, “Enhancement of antibiotic activity against multidrug-resistant bacteria by the efflux pump inhibitor 3,4-dibromopyrrole-2,5-dione isolated from a Pseudoalteromonas sp” (J Nat Prod, 2015)
In brackets after ≈: the same amount, converted by molar mass. Activity calls are given as the source filed them. The rule behind the calls is not given here.

Experiments:
Escherichia coli [1] = assay: Potentiation of kanamycin-induced antibacterial activity Escherichia coli AG102 overexpressing AcrAB-TolC by p-iodonitrotetrazolium chloride colorimetric assay; format: functional
Escherichia coli [2] = assay: Potentiation of kanamycin-induced antibacterial activity Escherichia coli transformed with plasmid carrying MG1655 deltaBC/pABM assessed as kanamycin MIC by p-iodonitrotetrazolium chloride colorimetric assay; format: functional
How it was run: (§1)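 Checkerboard microdilution in Mueller-Hinton broth: two-fold dilutions of antibiotic crossed with dilutions of test compound above, at and below their MICs. Growth was read by INT colorimetric assay, with MIC as the lowest concentration showing no visible growth. FICs and FIC index were derived from these MICs. ΔBC/pABM and ΔBC/pXYM strains were grown with 100 μg/mL ampicillin and 1 mM IPTG.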

Escherichia coli K-12 [3] = assay: Inhibition of AcrAB-TolC pump in Escherichia coli K-12 AG100 assessed as […] at 0.25 ug/ml after 60 mins by accumulation assay
How it was run: (§2)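 Cells grown in Luria broth at 37 °C, 200 rpm to OD600 1.0, washed twice in PBS and diluted in glucose-free PBS to OD600 0.3. Cells were given 2.5 μM H33342 with 22 mM glucose at 37 °C for ~30 min until stable, then compound added (0.06–64 μg/mL). Fluorescence (Ex 350/Em 460 nm) was read for 60 min, background subtracted, and the final 4 min averaged (n = 8).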

Escherichia coli [4] = assay: Effect on intracellular H33342 accumulation in Escherichia coli AG100A delta acrAB mutant at 16 ug/ml after 60 mins by accumulation assay; format: functional
How it was run: (§3)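 Cells grown in Luria broth at 37 °C, 200 rpm to OD600 1.0, then washed twice in PBS and diluted in glucose-free PBS to OD600 0.3. H33342 was used at 2.5 μM with 22 mM glucose at 37 °C and allowed to accumulate for ~30 min. Compound was then added and fluorescence (Ex 350/Em 460 nm) followed for 60 min. Values are the mean RFU of the final 4 min, after media-plus-compound background was subtracted. Run in duplicate, n = 8.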

Escherichia coli [5] = assay: Potentiation of chloramphenicol-induced antibacterial activity Escherichia coli transformed with plasmid carrying MG1655 deltaBC/pXYM by p-iodonitrotetrazolium chloride colorimetric assay; format: functional
Escherichia coli K-12 [6] = assay: Inhibition of AcrAB-TolC pump in Escherichia coli K-12 AG100 assessed as […] at 4 ug/ml after 60 mins by accumulation assay
How it was run: (§4)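 AG100 (wild-type K-12) or AG100A (ΔacrAB) grown in Luria broth at 37 °C and 200 rpm to OD600 1.0, PBS-washed, diluted to OD600 0.3. Cells given 2.5 μM H33342 with 22 mM glucose at 37 °C for ~30 min until stable, then compound (0.06–64 μg/mL) added. Fluorescence (Ex 350/Em 460) read for 60 min, background subtracted. Final 4 time points averaged; one-way ANOVA/Dunnett vs Hoechst-only; n = 8.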

Escherichia coli [7] = assay: Potentiation of erythromycin-induced antibacterial activity Escherichia coli AG102 overexpressing AcrAB-TolC by p-iodonitrotetrazolium chloride colorimetric assay; format: functional
Escherichia coli [8] = assay: Potentiation of tetracycline-induced antibacterial activity Escherichia coli transformed with plasmid carrying MG1655 deltaBC/pABM assessed as tetracycline MIC by p-iodonitrotetrazolium chloride colorimetric assay; format: functional; how it was run: as §1
Escherichia coli [9] = assay: Potentiation of oxacillin-induced antibacterial activity Escherichia coli AG102 overexpressing AcrAB-TolC by p-iodonitrotetrazolium chloride colorimetric assay; format: functional, organism-based; how it was run: as §1
Escherichia coli [10] = assay: Potentiation of erythromycin-induced antibacterial activity Escherichia coli AG102 overexpressing AcrAB-TolC assessed as erythromycin MIC by p-iodonitrotetrazolium chloride colorimetric assay; format: functional; how it was run: as §1
Escherichia coli [11] = assay: Effect on intracellular H33342 accumulation in Escherichia coli AG100A delta acrAB mutant at 0.25 ug/ml after 60 mins by accumulation assay; format: functional; how it was run: as §2
Escherichia coli [12] = assay: Potentiation of ciprofloxacin-induced antibacterial activity Escherichia coli transformed with plasmid carrying MG1655 deltaBC/pABM assessed as ciprofloxacin MIC by p-iodonitrotetrazolium chloride colorimetric assay; format: functional; how it was run: as §1
Escherichia coli [13] = assay: Potentiation of piperacillin-induced antibacterial activity Escherichia coli transformed with plasmid carrying MG1655 deltaBC/pXYM by p-iodonitrotetrazolium chloride colorimetric assay; format: functional
Escherichia coli [14] = assay: Potentiation of piperacillin-induced antibacterial activity Escherichia coli transformed with plasmid carrying MG1655 deltaBC/pABM by p-iodonitrotetrazolium chloride colorimetric assay; format: functional, organism-based; how it was run: as §1
Escherichia coli [15] = assay: Antibacterial activity against Escherichia coli AG102 overexpressing AcrAB-TolC by p-iodonitrotetrazolium chloride colorimetric assay; format: functional
How it was run: (§5)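 Two-fold broth microdilution in Mueller-Hinton broth, read by p-iodonitrotetrazolium chloride colorimetric assay. MIC is the lowest concentration giving no visible growth. MG1655 ΔacrB ΔtolC strains carrying pABM or pXYM were always cultured with 100 μg/mL ampicillin and 1 mM IPTG. Medium, inoculum and 1% DMSO (final) served as negative control.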

Escherichia coli [16] = assay: Potentiation of kanamycin-induced antibacterial activity Escherichia coli AG102 overexpressing AcrAB-TolC assessed as kanamycin MIC by p-iodonitrotetrazolium chloride colorimetric assay; format: functional; how it was run: as §1
Escherichia coli K-12 [17] = assay: Inhibition of AcrAB-TolC pump in Escherichia coli K-12 AG100 assessed as increase in H33342 accumulation at 64 ug/ml after 60 mins by accumulation assay
Escherichia coli [18] = assay: Potentiation of tetracycline-induced antibacterial activity Escherichia coli transformed with plasmid carrying MG1655 deltaBC/pXYM by p-iodonitrotetrazolium chloride colorimetric assay; format: functional
Escherichia coli K-12 [19] = assay: Inhibition of AcrAB-TolC pump in Escherichia coli K-12 AG100 assessed as […] at 16 ug/ml after 60 mins by accumulation assay; how it was run: as §4
Escherichia coli [20] = assay: Potentiation of oxacillin-induced antibacterial activity Escherichia coli transformed with plasmid carrying MG1655 deltaBC/pXYM by p-iodonitrotetrazolium chloride colorimetric assay; format: functional
Escherichia coli [21] = assay: Antibacterial activity against Escherichia coli transformed with plasmid carrying MG1655 deltaBC/pXYM by p-iodonitrotetrazolium chloride colorimetric assay; format: functional; how it was run: as §5
Escherichia coli [22] = assay: Potentiation of piperacillin-induced antibacterial activity Escherichia coli AG102 overexpressing AcrAB-TolC by p-iodonitrotetrazolium chloride colorimetric assay; format: functional
Escherichia coli [23] = assay: Effect on intracellular H33342 accumulation in Escherichia coli AG100A delta acrAB mutant at 0.06 ug/ml after 60 mins by accumulation assay; format: functional; how it was run: as §3
Escherichia coli [24] = assay: Potentiation of erythromycin-induced antibacterial activity Escherichia coli transformed with plasmid carrying MG1655 deltaBC/pXYM assessed as erythromycin MIC by p-iodonitrotetrazolium chloride colorimetric assay; format: functional; how it was run: as §1
Escherichia coli [25] = assay: Potentiation of chloramphenicol-induced antibacterial activity Escherichia coli transformed with plasmid carrying MG1655 deltaBC/pXYM assessed as chloramphenicol MIC by p-iodonitrotetrazolium chloride colorimetric assay; format: functional; how it was run: as §1
Escherichia coli [26] = assay: Potentiation of levofloxacin-induced antibacterial activity Escherichia coli transformed with plasmid carrying MG1655 deltaBC/pXYM MIC by p-iodonitrotetrazolium chloride colorimetric assay; format: functional
Escherichia coli [27] = assay: Potentiation of levofloxacin-induced antibacterial activity Escherichia coli transformed with plasmid carrying MG1655 deltaBC/pABM MIC by p-iodonitrotetrazolium chloride colorimetric assay; format: functional

Question: `O=C1NC(=O)C(Br)=C1Br` was tested. Which “fractional inhibitory concentration index (FICI)” value (Escherichia coli [1]) did it give?
Answer: The value was 0.27.

Question: And the MIC (Escherichia coli [2])?
Answer: Its MIC is 128 µg/mL.

Question: What about the RFU (Escherichia coli K-12 [3]) of the same molecule?
Answer: Its RFU is 796.

Question: What about the RFU (Escherichia coli [4]) of the same molecule?
Answer: The RFU was 1100.

Question: What about the “fractional inhibitory concentration index (FICI)” value (Escherichia coli [5]) of the same molecule?
Answer: The value was 0.19.

Question: And the RFU (Escherichia coli K-12 [6])?
Answer: The RFU was 1130.

Question: What about the “fractional inhibitory concentration index (FICI)” value (Escherichia coli [7]) of the same molecule?
Answer: The value was 0.38.

Question: What about the MIC (Escherichia coli [8]) of the same molecule?
Answer: The MIC was 128 µg/mL.

Question: What about the “fractional inhibitory concentration index (FICI)” value (Escherichia coli [9]) of the same molecule?
Answer: The value was “inactive”.

Question: What about the MIC (Escherichia coli [10]) of the same molecule?
Answer: Its MIC is 128 µg/mL.

Question: And the RFU (Escherichia coli [11])?
Answer: The RFU was 1000.

Question: What about the MIC (Escherichia coli [12]) of the same molecule?
Answer: Its MIC is 64 µg/mL.

Question: And the “fractional inhibitory concentration index (FICI)” value (Escherichia coli [13])?
Answer: The value was 0.52.

Question: And the “fractional inhibitory concentration index (FICI)” value (Escherichia coli [14])?
Answer: Its value is “inactive”.

Question: And the MIC (Escherichia coli [15])?
Answer: The MIC was 256 µg/mL (≈ 1000 µM).

Question: And the MIC (Escherichia coli [16])?
Answer: The MIC was 2 µg/mL.

Question: And the RFU (Escherichia coli K-12 [17])?
Answer: Its RFU is 1200.

Question: And the “fractional inhibitory concentration index (FICI)” value (Escherichia coli [18])?
Answer: Its value is 0.58.

Question: And the RFU (Escherichia coli K-12 [19])?
Answer: The RFU was 1170.

Question: What about the “fractional inhibitory concentration index (FICI)” value (Escherichia coli [20]) of the same molecule?
Answer: The value was 0.27.

Question: What about the MIC (Escherichia coli [21]) of the same molecule?
Answer: The MIC was 128 µg/mL (≈ 502 µM).

Question: And the “fractional inhibitory concentration index (FICI)” value (Escherichia coli [22])?
Answer: Its value is 0.75.

Question: And the RFU (Escherichia coli [23])?
Answer: The RFU was 1020.

Question: And the MIC (Escherichia coli [24])?
Answer: Its MIC is 32 µg/mL.

Question: What about the MIC (Escherichia coli [25]) of the same molecule?
Answer: Its MIC is 64 µg/mL.

Question: And the “fractional inhibitory concentration index (FICI)” value (Escherichia coli [26])?
Answer: The value was 0.19.

Question: And the “fractional inhibitory concentration index (FICI)” value (Escherichia coli [27])?
Answer: Its value is 0.75.
